In ChEMBL document CHEMBL4673181, “An investigation of the antileishmanial properties of semi-synthetic saponins” (RSC Med Chem, 2020):

Key:
[1] = test system: Leishmania mexicana; assay: Antileishmanial activity against axenic amastigote stage of Leishmania mexicana (MNYC/BZ/62/M379) assessed as induction of parasite killing incubated for 24 hrs by alamar blue dye based fluorescence analysis; assay type: functional; conditions: read-out: ED50 (the source's name)
In short: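 L. mexicana axenic amastigotes (from promastigotes by pH/temperature shift; Schneider's with 20% HIFBS) at 4x10⁵ mL⁻¹, exposed to three-fold dilutions from 50 μM to 0.21 μM for 24 h at 33 °C in sealed plates. alamarBlue then added for another 24 h, fluorescence read at 560/600 nm. Amphotericin B (50 μM) positive, DMSO negative control. Duplicates on four occasions, EC₅₀ fitted.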

[2] = test system: Leishmania mexicana; assay: Antileishmanial activity against axenic amastigote stage of Leishmania mexicana (MNYC/BZ/62/M379) assessed as inhibition of parasite proliferation at 50 uM incubated for 24 hrs by alamar blue dye based fluorescence analysis; assay type: functional
In short: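 Primary single-point screen at 50 μM, in duplicate. Axenic L. mexicana amastigotes at 4x10⁵ mL⁻¹ incubated with compound 24 h at 33 °C in sealed plates, then alamarBlue for a further 24 h at the same temperature. Viability read by fluorescence at 560/600 nm against amphotericin B (50 μM) and DMSO controls.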

[3] = Selectivity index, ratio of ED50 for mouse RAW264.7 cells to ED50 for antileishmanial activity against axenic amastigote stage of Leishmania mexicana (MNYC/BZ/62/M379); assay type: toxicity; conditions: read-out: Ratio ED50
In short: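 Selectivity index calculated as EC₅₀ in RAW macrophages (24 h alamarBlue cytotoxicity assay) divided by EC₅₀ against axenic L. mexicana amastigotes.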

[4] = Cytotoxicity against mouse RAW264.7 cells assessed as induction of cell killing incubated for 24 hrs by alamar blue dye based fluorescence analysis; conditions: read-out: ED50
In short: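 Mouse macrophages seeded at 2.5×10^5 mL⁻¹ in DMEM/10% HIFBS, 24 h at 37 °C, 5% CO₂. Then washed and held 24 h in DMEM/2% HIFBS. Compounds 100 μM to 0.41 μM in 2% HIFBS medium for 24 h. alamarBlue 4 h, then fluorescence at 560/600 nm. Cycloheximide (50 μM) positive, DMSO negative control. EC₅₀ derived.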

[5] = test system: Leishmania mexicana; assay: Antileishmanial activity against axenic amastigote stage of Leishmania mexicana (MNYC/BZ/62/M379) infected in mouse RAW264.7 cells assessed as induction of parasite killing incubated for 24 hrs by alamar blue dye based fluorescence analysis; assay type: functional
In short: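 RAW264.7 cells seeded at 2.5x10⁵ mL⁻¹ in DMEM with 10% HIFBS for 24 h at 37 °C, 5% CO₂, then infected with axenic amastigotes at 25x10⁵ mL⁻¹ in DMEM with 2% HIFBS for 24 h. Washed 5x, compound added for 24 h. Cells lysed with 0.05% SDS, then grown in Schneider's (pH7, 15% HIFBS) 48 h at 26 °C. alamarBlue 4 h, fluorescence 560/600 nm. Triplicate, three occasions.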

SMILES | EC50 [1] [µM] | inhibition at 50 µM [2] [%] | selectivity ratio [3] | CC50 at 24 h [4] [µM] | ED50 [5] [µM]
CC1(C)CC[C@]2(C(=O)O)CC[C@]3(C)C(=CC[C@@H]4[C@@]5(C)CC[C@H](O)[C@@](C)(C=O)[C@@H]5CC[C@]43C)[C@@H]2C1 | 9.6 | ≥ 95 | 3.8 | 36.6 | 
C#CCOC(=O)[C@]12CCC(C)(C)C[C@H]1C1=CC[C@@H]3[C@@]4(C)CC[C@H](O)[C@@](C)(CO)[C@@H]4CC[C@@]3(C)[C@]1(C)CC2 | 15.1 | ≥ 95 |  |  | 
CC1(C)CC[C@]2(NC(=O)NCc3cccnc3)CC[C@]3(C)C(=CC[C@@H]4[C@@]5(C)CC[C@@H]6OC(C)(C)OC[C@@]6(C)[C@@H]5CC[C@]43C)[C@@H]2C1 | 17.5 | ≥ 95 |  |  | 
C[C@H](O)[C@H]1OC(C[C@@H]2OC[C@@]3(C)[C@@H]4CC[C@]5(C)[C@H](CC=C6[C@@H]7CC(C)(C)CC[C@]7(C(=O)O)CC[C@]65C)[C@@]4(C)CC[C@@H]3O2)[C@@H](O)[C@@H]1O (stereo not given in full) | 10.3 | ≥ 95 | 2.9 | 30.2 | 
CN(C)CCCNC(=O)N[C@]12CCC(C)(C)C[C@H]1C1=CC[C@@H]3[C@@]4(C)CC[C@@H]5OC(C)(C)OC[C@@]5(C)[C@@H]4CC[C@@]3(C)[C@]1(C)CC2 | 17.5 | ≥ 95 |  |  | 
CC1(C)CC[C@]2(C(=O)O)CC[C@]3(C)C(=CC[C@@H]4[C@@]5(C)CC[C@@H]6OCOC[C@@]6(C)[C@@H]5CC[C@]43C)[C@@H]2C1 | 14.9 | ≥ 95 |  |  | 
CC1(C)CC[C@]2(C(=O)O)CC[C@]3(C)C(=CC[C@@H]4[C@@]5(C)CC[C@@H]6O[C@H]([C@H](O)[C@@H](O)[C@@H](O)CO)OC[C@@]6(C)[C@@H]5CC[C@]43C)[C@@H]2C1 | 14.6 | ≥ 95 |  |  | 
CC1(C)CC[C@]2(C(=O)O)CC[C@]3(C)C(=CC[C@@H]4[C@@]5(C)CC[C@@H]6O[C@H]([C@H](O)[C@@H](O)[C@H](O)[C@H](O)CO)OC[C@@]6(C)[C@@H]5CC[C@]43C)[C@@H]2C1 | 4.5 | ≥ 95 | 6.7 | 29.6 | 
CC1(C)CC[C@]2(NC(=O)N3CCCC3)CC[C@]3(C)C(=CC[C@@H]4[C@@]5(C)CC[C@H](O)[C@@](C)(CO)[C@@H]5CC[C@]43C)[C@@H]2C1 | 15.3 | ≥ 95 |  |  | 
CN(C[C@H](O)[C@@H](O)[C@H](O)[C@H](O)CO)C(=O)N[C@]12CCC(C)(C)C[C@H]1C1=CC[C@@H]3[C@@]4(C)CC[C@@H]5OC(C)(C)OC[C@@]5(C)[C@@H]4CC[C@@]3(C)[C@]1(C)CC2 | 19.9 | ≥ 95 |  |  | 
CC1(C)CC[C@]2(C(=O)OCN3C(=O)c4ccccc4C3=O)CC[C@]3(C)C(=CC[C@@H]4[C@@]5(C)CC[C@H](O)[C@@](C)(CO)[C@@H]5CC[C@]43C)[C@@H]2C1 | 17.8 | ≥ 95 |  |  | 
CCOCc1ccc(C2OC[C@@]3(C)[C@@H]4CC[C@]5(C)[C@H](CC=C6[C@@H]7CC(C)(C)CC[C@]7(C(=O)O)CC[C@]65C)[C@@]4(C)CC[C@@H]3O2)o1 (stereo not given in full) | 19.2 | ≥ 95 |  |  | 
CO[C@H]1O[C@H]([C@@H]2OC[C@@]3(C)[C@@H]4CC[C@]5(C)[C@H](CC=C6[C@@H]7CC(C)(C)CC[C@]7(C(=O)O)CC[C@]65C)[C@@]4(C)CC[C@@H]3O2)[C@@H](O)[C@H](O)[C@H]1O | 6 | ≥ 95 | 5 | 29.7 | 
CC1(C)CC[C@]2(C(=O)O)CC[C@]3(C)C(=CC[C@@H]4[C@@]5(C)CC[C@H](OC(=O)CCC(=O)O)[C@@](C)(COC(=O)CCC(=O)O)[C@@H]5CC[C@]43C)[C@@H]2C1 | 2.3 | ≥ 95 | > 44 | > 100 | >50
C[C@@H]1O[C@@H](C[C@@H]2OC[C@@]3(C)[C@@H]4CC[C@]5(C)[C@H](CC=C6[C@@H]7CC(C)(C)CC[C@]7(C(=O)O)CC[C@]65C)[C@@]4(C)CC[C@@H]3O2)[C@H](O)[C@H](O)[C@H]1O | 13.9 | ≥ 95 |  |  | 
COC(=O)[C@]12CCC(C)(C)C[C@H]1C1=CC[C@@H]3[C@@]4(C)CC[C@@H]5O[C@H](c6ccccc6C(=O)O)OC[C@@]5(C)[C@@H]4CC[C@@]3(C)[C@]1(C)CC2 | 10 | ≥ 95 | 0.5 | 4.8 | 
COC(=O)[C@]12CCC(C)(C)C[C@H]1C1=CC[C@@H]3[C@@]4(C)CC[C@H](O)[C@@](C)(CO)[C@@H]4CC[C@@]3(C)[C@]1(C)CC2 | 12 | ≥ 95 |  |  | 
CC1(C)CC[C@]2(NC(=O)N3CCC[C@H]3C(=O)O)CC[C@]3(C)C(=CC[C@@H]4[C@@]5(C)CC[C@@H]6OC(C)(C)OC[C@@]6(C)[C@@H]5CC[C@]43C)[C@@H]2C1 | 0.9 | ≥ 95 | 6 | 5.4 | 
CC1(C)CC[C@]2(C(=O)O)CC[C@]3(C)C(=CC[C@@H]4[C@@]5(C)CC[C@@H]6O[C@H]([C@H](O)[C@@H](O)[C@H](O)CO)OC[C@@]6(C)[C@@H]5CC[C@]43C)[C@@H]2C1 | 9.7 | ≥ 95 | 3 | 29.2 | 
COC(=O)[C@]12CCC(C)(C)C[C@H]1C1=CC[C@@H]3[C@@]4(C)CC[C@@H]5O[C@H]([C@H](O)[C@@H](O)[C@H](O)[C@H](O)CO)OC[C@@]5(C)[C@@H]4CC[C@@]3(C)[C@]1(C)CC2 | 9.5 | ≥ 95 | 1.1 | 10.2 | 
CC(=O)OC[C@@]1(C)[C@@H]2CC[C@]3(C)[C@H](CC=C4[C@@H]5CC(C)(C)CC[C@]5(NC(=O)N5CCCC5)CC[C@]43C)[C@@]2(C)CC[C@@H]1O | 10.4 | ≥ 95 | 1 | 10.9 | 
CC1(C)CC[C@]2(C(=O)O)CC[C@]3(C)C(=CC[C@@H]4[C@@]5(C)CC[C@@H]6O[C@H](C[C@H]7O[C@H](CO)[C@@H](O)[C@H](O)[C@H]7O)OC[C@@]6(C)[C@@H]5CC[C@]43C)[C@@H]2C1 | 7.5 | ≥ 95 | 4.9 | 36.7 | 
CC(=O)OC[C@H](OC(C)=O)[C@H](OC(C)=O)[C@@H](OC(C)=O)[C@@H]1OC[C@@]2(C)[C@@H]3CC[C@]4(C)[C@H](CC=C5[C@@H]6CC(C)(C)CC[C@]6(C(=O)O)CC[C@]54C)[C@@]3(C)CC[C@@H]2O1 | 7.2 | ≥ 95 | 1.5 | 11.1 | 
C[C@@H]1O[C@@H](O[C@H]2[C@H](O[C@H]3CC[C@@]4(C)[C@@H](CC[C@]5(C)[C@@H]4CC=C4[C@@H]6CC(C)(C)CC[C@]6(C(=O)O)CC[C@]45C)[C@]3(C)CO)OC[C@H](O)[C@@H]2O)[C@H](O)[C@H](O)[C@H]1O [ALPHA-HEDERIN] | 19.6 | ≥ 95 |  |  | 
CC1(C)CC[C@]2(C(=O)O)CC[C@]3(C)C(=CC[C@@H]4[C@@]5(C)CC[C@H](O[C@@H]6O[C@H](CO)[C@@H](O)[C@H](O)[C@H]6O)[C@@](C)(CO)[C@@H]5CC[C@]43C)[C@@H]2C1 [Hederagenin-3-O-beta-D-glucopyranoside] | > 50 | ≥ 95 |  |  | 
